According to ChEMBL document CHEMBL1123985, “Oral absorption of cephalosporin antibiotics. 1. Synthesis, biological properties, and oral bioavailability of 7-(arylacetamido)-3-chloro cephalosporins in animals” (J Med Chem, 1988):
Converted amounts (≈) assume the structure as drawn.

How the values were obtained:
[1] = Minimum inhibitory concentration against N9 strain of Shigella sonnei; assay type: functional
[2] = system: Staphylococcus aureus; experiment: Minimum inhibitory concentration against S13E strain of Staphylococcus aureus; assay type: functional
[3] = Minimum inhibitory concentration against sens CL strain of Haemophilus influenzae; assay type: functional
[4] = system: Klebsiella aerogenes; experiment: Minimum inhibitory concentration against EB17 strain of Enterobacter aerogenes; assay type: functional
[5] = system: Escherichia coli; experiment: Minimum inhibitory concentration against EC14 strain Escherichia coli; assay type: functional
[6] = system: Staphylococcus epidermidis; experiment: Minimum inhibitory concentration against Epil strain of Staphylococcus epidermidis; assay type: functional
[7] = Oral bioavailability in mouse; assay type: ADME, organism-based; details: in vivo
How it was run: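 Male Cox mice given water and liquid diet overnight; 20 mg/kg in saline (2 mg/mL) sc or orally; urine from collection cages plus bladder contents over 2 h; activity by agar well assay with Bacillus subtilis ATCC 6633. Bioavailability from percent dose excreted in urine after oral vs parenteral dosing.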

[8] = system: Streptococcus pyogenes; experiment: Minimum inhibitory concentration against Streptococcus pyogenes C203; assay type: functional
[9] = system: Staphylococcus aureus; experiment: Minimum inhibitory concentration against V41 strain of Staphylococcus aureus; assay type: functional
[10] = system: Salmonella; experiment: Minimum inhibitory concentration against X514 strain of Salmonella; assay type: functional
[11] = system: Staphylococcus epidermidis; experiment: Minimum inhibitory concentration against 222 strain of Staphylococcus epidermidis; assay type: functional
[12] = system: Streptococcus pneumoniae; experiment: Minimum inhibitory concentration against Park strain of Streptococcus pneumoniae
[13] = system: Staphylococcus aureus; experiment: Minimum inhibitory concentration against X1.1 strain of Staphylococcus aureus; assay type: functional
[14] = system: Klebsiella pneumoniae; experiment: Minimum inhibitory concentration against X68 strain of Klebsiella pneumoniae; assay type: functional
[15] = Minimum inhibitory concentration against res 76 strain of Haemophilus influenzae; assay type: functional
[16] = system: Streptococcus pyogenes; experiment: Minimum inhibitory concentration against C203 strain of Streptococcus pyogenes
[17] = system: Streptococcus pneumoniae; experiment: Minimum inhibitory concentration against park strain of Streptococcus pneumoniae
[18] = system: Staphylococcus aureus; experiment: Minimum inhibitory concentration against 3055 strain of Staphylococcus aureus
[19] = Area under plasma concentration vs time curve observed in Rhesus monkeys after, iv administration of single 30 mg/kg dose; assay type: ADME, organism-based, Macaca mulatta; parameters: dose 30 mg/kg, route intravenous; details: rhesus monkey
How it was run: (§1)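 Rhesus monkeys, adult males, six animals per compound, each given drug orally and iv; fasted overnight. Single 30 mg/kg solution doses, by nasogastric tube (in water) or saphenous vein (in isotonic lactated Ringer). Plasma sampled at intervals, frozen at -70 °C, antibacterial activity by microbiological assay. AUC in μg min/mL; oral bioavailability from oral vs iv AUC.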

[20] = system: Canis familiaris; experiment: Area under plasma concentration vs time curve observed in female mongrel dogs after, iv administration of single 15 mg/kg dose; assay type: ADME, organism-based, Canis lupus familiaris; parameters: dose 15 mg/kg, route intravenous; details: dog, in vivo
How it was run: (§2)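 Six female mongrel dogs (14-23 kg) fasted overnight, bladder catheterized; single 15 mg/kg solution doses by stomach tube (in water, total 500 mL) or cephalic vein (saline or pH 6.0 NaCl/phosphate/acetate buffer). Plasma sampled at intervals; activity by disk-plate agar diffusion against E. coli MB 3804, standards in dog serum or buffer. AUC μg min/mL, mean ± SEM; BA from iv vs po AUC and urinary recovery.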

[21] = Oral bioavailability in Rhesus monkey; assay type: ADME, organism-based, Macaca mulatta; details: in vivo; how it was run: as §1
[22] = Oral bioavailability in dog (female mongrel); assay type: ADME, organism-based, Canis lupus familiaris; details: in vivo; how it was run: as §2
[23] = Dose in urine (24-h urine excretion) in female mongrel dogs after oral administration of single 15 mg/kg dose; assay type: ADME, organism-based, Canis lupus familiaris; parameters: dose 15 mg/kg, route oral; details: dog
How it was run: (§3)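 Female mongrel dogs (n=6), bladder catheter; urine collected at intervals after single 15 mg/kg iv or oral solution dose, frozen; antibiotic activity by disk-plate agar diffusion against E. coli MB 3804 with standards in pH 6.0 buffer; percent of dose recovered in urine.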

[24] = Dose in urine (24-h urine excretion) in female mongrel dogs after iv administration of single 15 mg/kg dose; assay type: ADME, organism-based, Canis lupus familiaris; parameters: dose 15 mg/kg, route intravenous; details: dog; how it was run: as §3
[25] = Area under plasma concentration vs time curve observed in Rhesus monkeys after oral administration of single 30 mg/kg dose; assay type: ADME, organism-based, Macaca mulatta; parameters: dose 30 mg/kg, route oral; details: rhesus monkey; how it was run: as §1
[26] = system: Canis familiaris; experiment: Area under plasma concentration vs time curve observed in female mongrel dogs after, oral administration of single 15 mg/kg dose; assay type: ADME, organism-based, Canis lupus familiaris; parameters: dose 15 mg/kg, route oral; details: dog, in vivo; how it was run: as §2

Row | SMILES | MIC [1] [mg/L] | MIC [2] [mg/L] | MIC [3] [mg/L] | MIC [4] [mg/L] | MIC [5] [mg/L] | MIC [6] [mg/L] | bioavailability [7] [%] | MIC [8] [mg/L] | MIC [9] [mg/L] | MIC [10] [mg/L] | MIC [11] [mg/L] | MIC [12] [mg/L] | MIC [13] [mg/L] | MIC [14] [mg/L] | MIC [15] [mg/L] | MIC [16] [mg/L] | MIC [17] [mg/L] | MIC [18] [mg/L] | also measured
1 | O=C(Cc1ccc(O)cc1)N[C@@H]1C(=O)N2C(C(=O)O)=C(Cl)CS[C@H]12 | 128 (≈ 347 µM) | 128 (≈ 347 µM) | 2 (≈ 5.42 µM) | > 128 | 32 (≈ 86.8 µM) | 8 (≈ 21.7 µM) | 14 | 0.125 (≈ 0.339 µM) | 16 (≈ 43.4 µM) | 8 (≈ 21.7 µM) | 2 (≈ 5.42 µM) | 0.25 (≈ 0.678 µM) | 2 (≈ 5.42 µM) | 8 (≈ 21.7 µM) | 2 (≈ 5.42 µM) | – | – | – | –
2 | O=C(Cc1csc2ccc(Cl)cc12)N[C@@H]1C(=O)N2C(C(=O)O)=C(Cl)CS[C@H]12 | 128 (≈ 289 µM) | 2 (≈ 4.51 µM) | 1 (≈ 2.26 µM) | 128 (≈ 289 µM) | 64 (≈ 144 µM) | 0.5 (≈ 1.13 µM) | – | 0.015 (≈ 0.0338 µM) | 2 (≈ 4.51 µM) | 128 (≈ 289 µM) | 0.125 (≈ 0.282 µM) | 0.015 (≈ 0.0338 µM) | 0.03 (≈ 0.0677 µM) | 128 (≈ 289 µM) | 0.25 (≈ 0.564 µM) | 0.03 (≈ 0.0677 µM) | 0.02 (≈ 0.0451 µM) | 0.06 (≈ 0.135 µM) | –
3 | O=C(Cc1csc(Cl)n1)N[C@@H]1C(=O)N2C(C(=O)O)=C(Cl)CS[C@H]12 | 64 (≈ 162 µM) | – | – | > 128 | – | – | 56 | – | – | 8 (≈ 20.3 µM) | – | 0.5 (≈ 1.27 µM) | – | – | – | – | – | – | –
4 | O=C(Cc1ccccc1)N[C@@H]1C(=O)N2C(C(=O)O)=CCS[C@H]12 | 64 (≈ 201 µM) | 32 (≈ 101 µM) | 4 (≈ 12.6 µM) | 64 (≈ 201 µM) | 8 (≈ 25.1 µM) | 4 (≈ 12.6 µM) | 12 | 0.25 (≈ 0.785 µM) | 16 (≈ 50.3 µM) | 8 (≈ 25.1 µM) | 1 (≈ 3.14 µM) | 1 (≈ 3.14 µM) | 1 (≈ 3.14 µM) | 4 (≈ 12.6 µM) | 1 (≈ 3.14 µM) | 0.25 (≈ 0.785 µM) | 1 (≈ 3.14 µM) | 1 (≈ 3.14 µM) | –
5 | COC1=C(C(=O)O)N2C(=O)[C@@H](NC(=O)Cc3csc(N)n3)[C@H]2SC1 | 32 (≈ 86.4 µM) | > 128 | 8 (≈ 21.6 µM) | 32 (≈ 86.4 µM) | 8 (≈ 21.6 µM) | 128 (≈ 346 µM) | < 5 | 0.5 (≈ 1.35 µM) | 32 (≈ 86.4 µM) | 2 (≈ 5.4 µM) | 32 (≈ 86.4 µM) | 2 (≈ 5.4 µM) | 8 (≈ 21.6 µM) | 8 (≈ 21.6 µM) | 8 (≈ 21.6 µM) | – | – | – | –
6 | COCC1=C(C(=O)O)N2C(=O)[C@@H](NC(=O)COc3ccccc3)[C@H]2SC1 | > 128 | 32 (≈ 84.6 µM) | 2 (≈ 5.29 µM) | > 128 | > 128 | 0.5 (≈ 1.32 µM) | 19 | 0.06 (≈ 0.159 µM) | 0.5 (≈ 1.32 µM) | > 128 | 0.25 (≈ 0.661 µM) | 0.125 (≈ 0.33 µM) | 0.25 (≈ 0.661 µM) | > 128 | 2 (≈ 5.29 µM) | – | – | – | –
7 | COC1=C(C(=O)O)N2C(=O)[C@@H](NC(=O)COc3ccccc3)[C@H]2SC1 | > 128 | 16 (≈ 43.9 µM) | 4 (≈ 11 µM) | > 128 | > 128 | 8 (≈ 22 µM) | 14 | 1 (≈ 2.74 µM) | 32 (≈ 87.8 µM) | > 128 | 2 (≈ 5.49 µM) | 1 (≈ 2.74 µM) | 2 (≈ 5.49 µM) | > 128 | 4 (≈ 11 µM) | – | – | – | –
8 | O=C(Cc1cccs1)N[C@@H]1C(=O)N2C(C(=O)O)=C(Cl)CS[C@H]12 | 32 (≈ 89.2 µM) | 16 (≈ 44.6 µM) | 1 (≈ 2.79 µM) | 64 (≈ 178 µM) | 4 (≈ 11.1 µM) | 2 (≈ 5.57 µM) | 44 | 0.125 (≈ 0.348 µM) | 16 (≈ 44.6 µM) | 2 (≈ 5.57 µM) | 1 (≈ 2.79 µM) | 0.125 (≈ 0.348 µM) | 0.5 (≈ 1.39 µM) | 2 (≈ 5.57 µM) | 1 (≈ 2.79 µM) | 0.125 (≈ 0.348 µM) | 0.25 (≈ 0.697 µM) | 0.5 (≈ 1.39 µM) | AUC [19]: 43.2 µg·h/mL; AUC [20]: 75.3 µg·h/mL; bioavailability [21]: 13.1%; bioavailability [22]: 21%; dose excreted [23]: 17%; dose excreted [24]: 75%; AUC [25]: 5.67 µg·h/mL; AUC [26]: 15.5 µg·h/mL
